# Assay results from PubChem BioAssay AID561 (The Scripps Research Institute Molecular Screening Center, 2006).
# Screen size: about 65,000 compounds; about 280 (0.43%) were called active. The sample as a whole holds a higher share of actives than the screen did. Unmarked numbers belong to inactive results.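 Rule for the calls: active = inhibition above the mean of all tested compounds plus 3 SD (cut at about 52% in these data); inactive = the rest.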
# Target: Nuclear receptor ROR-alpha (Homo sapiens) (UniProt P35398)
# Sequence (P35398 whole entry, looked up): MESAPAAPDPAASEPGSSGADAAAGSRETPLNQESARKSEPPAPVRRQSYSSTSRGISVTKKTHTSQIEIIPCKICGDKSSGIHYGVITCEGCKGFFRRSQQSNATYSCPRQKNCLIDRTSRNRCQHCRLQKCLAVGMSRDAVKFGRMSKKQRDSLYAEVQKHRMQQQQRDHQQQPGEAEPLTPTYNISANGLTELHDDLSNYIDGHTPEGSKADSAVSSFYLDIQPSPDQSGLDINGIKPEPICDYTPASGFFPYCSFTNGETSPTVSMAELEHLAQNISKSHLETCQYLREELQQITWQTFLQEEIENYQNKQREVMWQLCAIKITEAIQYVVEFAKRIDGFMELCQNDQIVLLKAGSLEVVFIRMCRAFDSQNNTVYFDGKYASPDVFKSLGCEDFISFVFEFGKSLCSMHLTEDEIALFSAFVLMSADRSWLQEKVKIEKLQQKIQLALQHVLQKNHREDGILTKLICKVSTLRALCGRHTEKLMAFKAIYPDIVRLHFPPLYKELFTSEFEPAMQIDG
# Assay: suppression of basal RORA-driven reporter transcription – cell-based, luminescence, primary screen (AID 561)
# Conditions: CHO-K1 Gal4-RORA LBD luciferase reporter, at 10 µM, stronger effect = higher value
# How it was run: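 Test system: CHO-K1 cells with Gal4-hRORA LBD fusion and pG5-luc reporter / Compound: single concentration per compound, 10 µM final / Schedule: 20 h compound treatment, 37 °C / Signal: luminescence from basal luciferase reporter expression / Read-out: % inhibition / Control set: mock-transfected cells as 100%, +RORA DMSO cells as 0% / Replicates: tested once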
row,SMILES,inhibition
1,Cc1cccc2nc(CNc3ccc(F)cc3)cn12,-1%
2,CCNC(=O)CCc1nc(-c2ccc(C(C)(C)C)cc2)no1,88.3% (active)
3,O=C(Nc1nc(-c2ccncc2)cs1)C1COc2ccccc2O1 (stereo unspecified),-15.8%
4,COc1ccc(OC)c(CN2C(=O)CCC2(C)C(=O)NC2CCCCCC2)c1 (stereo unspecified),5.2%
5,O=C(Nc1ccc2c(c1)OCO2)C1CC(c2c(F)cccc2Cl)=NO1 (stereo unspecified),-2.1%
6,COc1ccc(Cl)cc1S(=O)(=O)Nc1cccc(C(=O)O)c1,2.9%
7,Fc1c(F)c(C(F)(F)F)c(F)c(F)c1N1CCN(c2ccc3nnc(C(F)(F)F)n3n2)CC1,6.9%
8,OCCCN1c2ccccc2Nc2nnc(-c3ccccc3)cc21,-56.8%
9,CCS(=O)(=O)N1CCCC(C(=O)NCCCN(C)Cc2ccccc2)C1 (stereo unspecified),-3.1%
10,O=C(O)C1OC(C(=O)O)C2C1C(F)(F)C2(F)F (stereo unspecified),1.7%
11,COc1ccc(OC)c(CNC(=O)C2CCCN(c3nc4ccccc4o3)C2)c1 (stereo unspecified),33.3%
12,CCOC(=O)CCCNC(=O)CN1C(=O)NC(CCc2ccccc2)C1=O (stereo unspecified),-7.9%
13,Cc1cc(C)nc(N2CCN(c3ncnc4c3oc3ccccc34)CC2)n1,7.6%
14,Fc1ccccc1OCCSc1nc2ccccc2o1,-26.2%
15,O=c1cc(-c2ccccc2)nc(N2CCCCC2)[nH]1,-0.2%
16,CC(=O)Nc1ccn(Cc2c(F)cccc2Cl)n1,-27.2%
17,CC(=O)Oc1ccc(C(=O)Nc2nccs2)cc1,-61%
18,COc1ccc(N=Cc2c(O)[nH]c3ccccc23)cc1OC,-55.7%
19,O=C1c2oc3ccccc3c(=O)c2C(c2cccc(O)c2)N1c1ccccn1 (stereo unspecified),-9.5%
20,Cc1nc2ccc(S(=O)(=O)NCC(=O)NCCN3CCCCC3C)cc2s1 (stereo unspecified),6.1%
21,CCC(CC)C(=O)Nc1cccc(C(=O)N2CCCC2)c1,-11%
22,Cc1ccc(NC(=O)c2nc[nH]c2C(=O)N2CCCCC2)c(C(=O)c2ccccc2)c1,24.7%
23,COc1ccccc1-c1cc(C(=O)N2CCCCC2)no1,-56.5%
24,CCOC(=O)c1nc(-c2ccc3c(c2)OCO3)[nH]c1C,-66.7%
25,COc1cc(C(=O)Nc2oc(-c3ccccc3)c(-c3ccccc3)c2C#N)cc(OC)c1OC,-14.1%
26,COc1ccc(-c2cc(C(F)(F)F)nc(S(C)(=O)=O)n2)cc1OC,60.9% (active)
